The nature of series [1]: Rate constants determined using 31P NMR Kinetics experiments at 37 degrees Centigrade. In kind it is ADME. Summed up:
(§1)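 Compound (0.015-0.076 mmol) dissolved in about 90 µL CH3CN or THF, then diluted to 0.50 mL with 0.1-0.4 M cacodylate or acetate buffer; pH 7.4 target (7.0-8.0 accepted), 37 °C. Monitored by 31P NMR every 2.5 min for 30 min, then every 5 min; relative peak areas fitted by least squares to first-order kinetics to give rate constants and t1/2.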

Series [2] can be described thus: Half-life period for the compound was determined. In kind it is ADME. The essentials:
as §1

The structures appear in SMILES notation.

In the case of `O=P(O)(OCC1CCCO1)On1nnc2ccccc21` (centres undefined), the K in series [1] is 0.011 min⁻¹. In series [2], the half-life (usually the time in which the quantity being followed falls by half) worked out at 61 min.

In series [1], `COP(=O)(OCC1CCCO1)N(C)CCO` (centres undefined) displayed a K of 0.43 min⁻¹. This compound also gave a half-life in series [2] of 1.6 min.

In the case of `CN(CCBr)P(=O)(OCC1CCCO1)On1nnc2ccccc21` (centres undefined), the K in series [1] was found to be 0.094 min⁻¹. The compound further came in with a half-life in series [2] of 7.4 min.

Consider `Cc1cn([C@H]2C[C@H](O)[C@@H](COP(=O)(On3nnc4ccccc43)N(C)CCBr)O2)c(=O)[nH]c1=O` (some centres undefined), for which the K in series [1] amounted to 0.15 min⁻¹. Further, in series [2], the half-life came out at 4.7 min.

For `CCN(CC)CC.Cc1cn([C@H]2C[C@H](O)[C@@H](COP(=O)(O)N(C)CCBr)O2)c(=O)[nH]c1=O`, the K in series [1] stood at 0.19 min⁻¹. For the same compound, the half-life in series [2] stood at 3.7 min.

`Cc1cn([C@H]2C[C@H](O)[C@@H](COP(=O)(O)On3nnc4ccccc43)O2)c(=O)[nH]c1=O` displayed a K in series [1] of 0.0042 min⁻¹. Besides, the half-life in series [2] is 164 min.

In turn, `Cc1cn([C@H]2C[C@H](O)[C@@H](COP(=O)(O)N(C)CCBr)O2)c(=O)[nH]c1=O` returned a K in series [1] of 0.2 min⁻¹. This compound also came in with a half-life in series [2] of 3.4 min.

The values are drawn from ChEMBL document CHEMBL1133514, “Activation mechanisms of nucleoside phosphoramidate prodrugs” (J Med Chem, 2000).
